Source: ChEMBL document CHEMBL2176975, “Novel toll-like receptor 2 ligands for targeted pancreatic cancer imaging and immunotherapy” (J Med Chem, 2012)
Non-standard residues stand in square brackets, D forms with d. Residues, ends and D or L forms follow the SMILES beside them. *: point of attachment. Propyl(2R-PamO,3-PamO) = CCCCCCCCCCCCCCCC(=O)OC[C@H](C*)OC(=O)CCCCCCCCCCCCCCC; X1 = CC(=O)NCCCOCCOCCOCCCNC(=O)COCC(=O)*; Palmitoyl = CCCCCCCCCCCCCCCC(=O)*

Columns and labels:
[1] = biological target: T1, Toll-like receptor 2 (Homo sapiens, UniProt O60603); test: Displacement of Eu-DTPA from human TLR2 expressed in HEK293 cells after 1 hr; format: cell-based
T1 sequence (O60603 whole entry): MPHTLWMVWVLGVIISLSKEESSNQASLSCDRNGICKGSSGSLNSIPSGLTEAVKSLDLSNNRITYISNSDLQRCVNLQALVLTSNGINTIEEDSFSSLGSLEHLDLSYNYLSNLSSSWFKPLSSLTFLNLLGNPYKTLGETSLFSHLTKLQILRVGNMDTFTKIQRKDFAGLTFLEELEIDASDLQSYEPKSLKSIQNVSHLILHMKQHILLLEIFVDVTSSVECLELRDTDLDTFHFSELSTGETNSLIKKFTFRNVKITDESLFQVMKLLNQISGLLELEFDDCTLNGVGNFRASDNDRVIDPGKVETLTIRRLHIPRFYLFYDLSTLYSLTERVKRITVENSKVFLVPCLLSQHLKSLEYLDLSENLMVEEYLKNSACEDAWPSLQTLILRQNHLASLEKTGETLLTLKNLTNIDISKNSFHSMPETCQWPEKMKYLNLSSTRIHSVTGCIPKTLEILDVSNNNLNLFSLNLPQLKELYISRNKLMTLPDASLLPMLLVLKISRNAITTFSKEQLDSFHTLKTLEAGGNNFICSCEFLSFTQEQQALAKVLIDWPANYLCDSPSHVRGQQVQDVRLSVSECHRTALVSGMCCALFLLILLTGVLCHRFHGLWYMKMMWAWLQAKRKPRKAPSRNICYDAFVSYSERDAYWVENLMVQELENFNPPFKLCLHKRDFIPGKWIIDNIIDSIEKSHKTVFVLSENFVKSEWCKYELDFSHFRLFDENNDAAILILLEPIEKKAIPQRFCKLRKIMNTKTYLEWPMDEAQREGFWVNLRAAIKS
Outline: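 Live-cell europium TRF competition binding in HEK-293/hTLR2 (poly-D-lysine plates) or SU.86.86 cells grown 2 days to ~80% confluence. Unlabeled ligand 1 μM to 0.01 nM plus 90 nM Eu-DTPA-labeled tracer, 1 h at 37°C; three washes, enhancement solution 30 min at 37°C, read at 340 nm excitation/615 nm emission with time delay.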

[2] = biological target: T1, Toll-like receptor 2; test: Agonist activity at human TLR2 expressed in HEK293 cells assessed as induction of NF-kappaB signaling after 24 hrs by luminescence based luciferase reporter gene assay relative to 10 ug/mL of SAA; format: functional, cell-based
Outline: (§1)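 HEK-293/hTLR2 reporter cells transiently transfected with NF-κB-luciferase plasmid pNifty-Luc, stimulated 24 h with test compound at 1 μg/mL; luciferin-induced luminescence read. Fold enhancement taken versus serum amyloid A at 1 μg/mL or 10 μg/mL; n = 4.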

[3] = biological target: T1, Toll-like receptor 2; test: Agonist activity at human TLR2 expressed in HEK293 cells assessed as induction of NF-kappaB signaling after 24 hrs by luminescence based luciferase reporter gene assay relative to 1 ug/mL of SAA; format: functional, cell-based; outline: as §1
[4] = species: Mus musculus; test: Immunomodulatory activity in Trp1455/9M peptide immunized C57BL/6 mouse assessed as Trp1455/9M specific CD8+ T cells in blood at 50 ug using Trp1455/9M/ H-2Db staining measured after 7 of immunization by FACS analysis; format: functional, T-cell
Outline: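 C57BL/6 mice, 6-8 weeks old, immunized i.v. (200 μL) with a mixture of 100 μg Trp1_455/9M peptide, 50 μg anti-CD40 antibody (FGK45.5) and 50 μg TLR2 agonist. Submandibular blood taken, red cells lysed with ammonium chloride, stained 40 min on ice with CD8a, Trp1_455/9M/H-2Db tetramer and anti-MHC class II. Tetramer+ % of CD8+ cells read by flow cytometry; three mice per group.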

[5] = species: Mus musculus; test: Immunomodulatory activity in Trp1455/9M peptide immunized C57BL/6 mouse assessed as Trp1455/9M specific CD8+ T cells in blood at 50 ug using Trp1455/9M/ H-2Db staining measured after 21 of immunization by FACS analysis; format: functional, T-cell
Outline: (§2)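 C57BL/6 mice, 6-8 weeks, immunized iv with 100 μg Trp1 455/9M peptide, 50 μg anti-CD40 antibody and 50 μg TLR2 agonist in 200 μL. Submandibular blood on days 7, 21, 34, red cells lysed, stained 40 min on ice with CD8a antibody, Trp1 455/9M/H-2Db tetramer and anti-MHC II; % tetramer-positive CD8+ cells by flow cytometry; three mice per group, mean and SD.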

[6] = biological target: T1, Toll-like receptor 2; test: Agonist activity at human TLR2 expressed in HEK293 cells assessed as induction of NF-kappaB signaling after 24 hrs by luminescence based luciferase reporter gene assay; format: functional, cell-based
[7] = species: Mus musculus; test: Immunomodulatory activity in Trp1455/9M peptide immunized C57BL/6 mouse assessed as Trp1455/9M specific CD8+ T cells in blood at 50 ug using Trp1455/9M/ H-2Db staining measured after 34 of immunization by FACS analysis; format: functional, T-cell; outline: as §2
[8] = species: Mus musculus; test: Toxicity in Trp1455/9M peptide immunized C57BL/6 mouse at 50 ug measured after 34 of immunization; format: organism-based; conditions: in vivo

fold change (FC) [2]	fold change (FC) [3]	Structure (SMILES)	Ki [1] [nM]	Activity [4] [%]	Activity [5] [%]	EC50 [6] [nM]	Activity [7] [%]	Activity [8]
		CCCCCCCCCCCCCCCC(=O)OC[C@H](CSC[C@H](N)C(=O)N[C@@H](CO)C(=O)N[C@@H](CCCCN)C(=O)N[C@@H](CCCCN)C(=O)N[C@@H](CCCCN)C(=O)N[C@@H](CCCCN)C(=O)O)OC(=O)CCCCCCCCCCCCCCC (H-C(Propyl(2R-PamO,3-PamO))SKKKK-OH)		56.6	18.4	3.7	11.3	Non-toxic
		CCCCCCCCCCCCCCCC(=O)N[C@@H](CSC[C@@H](COC(=O)CCCCCCCCCCCCCCC)OC(=O)CCCCCCCCCCCCCCC)C(=O)N[C@@H](CO)C(=O)N[C@@H](CCCCN)C(=O)N[C@@H](CCCCN)C(=O)N[C@@H](CCCCN)C(=O)N[C@@H](CCCCN)C(=O)O (Palmitoyl-C(Propyl(2R-PamO,3-PamO))SKKKK-OH)			16.8	23	10.2	Non-toxic
4.8	13	CCCCCCCCCCCCCCCC(=O)OC[C@H](CSC[C@H](NC(=O)COCC(=O)NCCCOCCOCCOCCCNC(C)=O)C(=O)NCC(=O)N[C@@H](CO)C(=O)N[C@@H](CCC(N)=O)C(=O)N[C@@H](CC(N)=O)C(=O)N[C@@H](CC(C)C)C(=O)N[C@@H](C)C(=O)N[C@@H](CO)C(=O)N[C@@H](CC(C)C)C(=O)N[C@@H](CCC(=O)O)C(=O)N[C@@H](CCC(=O)O)C(N)=O)OC(=O)CCCCCCCCCCCCCCC (X1-C(Propyl(2R-PamO,3-PamO))GSQNLASLEE-NH2)						
4.2	11	CCCCCCCCCCCCCCCC(=O)OC[C@H](CSC[C@H](NC(=O)COCC(=O)NCCCOCCOCCOCCCNC(C)=O)C(=O)N[C@H](CO)C(=O)N[C@H](CCCNC(=N)N)C(=O)N[C@H](Cc1ccccc1)C(=O)N[C@H](CC(=O)O)C(=O)N[C@H](CCC(=O)O)C(=O)N[C@H](CC(=O)O)C(=O)N[C@H](CC(=O)O)C(=O)N[C@H](CC(C)C)C(=O)N[C@H](CCC(=O)O)C(N)=O)OC(=O)CCCCCCCCCCCCCCC (X1-C(Propyl(2R-PamO,3-PamO))[dS][dR][dF][dD][dE][dD][dD][dL][dE]-NH2)						

Structure (SMILES)	fold change (FC) [2]	fold change (FC) [3]	Ki [1] [nM]	Activity [4] [%]	Activity [5] [%]	EC50 [6] [nM]	Activity [7] [%]	Activity [8]
CCCCCCCCCCCCCCCC(=O)OC[C@H](CSC[C@H](NC(=O)COCC(=O)NCCCOCCOCCOCCCNC(C)=O)C(=O)NCC(=O)N[C@H](CO)C(=O)NCCCOCCOCCOCCCNC(=O)COCC(N)=O)OC(=O)CCCCCCCCCCCCCCC	5.2	14	25	49.6	14.6	20	6.63	Non-toxic
